In the M2OR odorant receptor database:

Columns and labels:
Details in all cases: stereoisomer not certain
[1] = target: T1, UniProt A2ATE5
T1 sequence (whole entry): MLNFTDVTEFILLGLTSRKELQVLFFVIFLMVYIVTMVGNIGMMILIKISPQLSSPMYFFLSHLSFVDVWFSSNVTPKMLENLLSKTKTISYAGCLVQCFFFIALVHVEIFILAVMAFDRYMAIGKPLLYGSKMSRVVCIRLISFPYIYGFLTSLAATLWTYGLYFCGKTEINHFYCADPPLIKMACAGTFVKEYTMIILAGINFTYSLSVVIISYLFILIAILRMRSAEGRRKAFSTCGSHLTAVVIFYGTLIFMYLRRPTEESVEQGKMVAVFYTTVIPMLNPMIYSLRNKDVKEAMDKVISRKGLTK
In short: (§1)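 Each entry records the cell line, G-protein, co-transfected protein and tags used. Methods varied with the source, often transient luciferase assays in mammalian cell lines. A receptor–molecule pair is called responsive (active) if the original authors judged its signal statistically different from baseline and non-responsive (inactive) otherwise.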

[2] = target: T2, UniProt A2AVB0
T2 sequence (whole entry): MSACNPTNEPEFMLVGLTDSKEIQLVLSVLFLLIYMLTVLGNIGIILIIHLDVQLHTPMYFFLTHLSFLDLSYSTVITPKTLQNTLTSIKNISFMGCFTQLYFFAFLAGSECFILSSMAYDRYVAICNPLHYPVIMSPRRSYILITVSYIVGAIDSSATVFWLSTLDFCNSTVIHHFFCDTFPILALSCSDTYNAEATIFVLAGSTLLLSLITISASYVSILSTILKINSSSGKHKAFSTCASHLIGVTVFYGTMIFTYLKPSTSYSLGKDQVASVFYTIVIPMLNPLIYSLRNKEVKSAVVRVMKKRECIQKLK
In short: as §1

[3] = target: T3, UniProt A2AVB5
T3 sequence (whole entry): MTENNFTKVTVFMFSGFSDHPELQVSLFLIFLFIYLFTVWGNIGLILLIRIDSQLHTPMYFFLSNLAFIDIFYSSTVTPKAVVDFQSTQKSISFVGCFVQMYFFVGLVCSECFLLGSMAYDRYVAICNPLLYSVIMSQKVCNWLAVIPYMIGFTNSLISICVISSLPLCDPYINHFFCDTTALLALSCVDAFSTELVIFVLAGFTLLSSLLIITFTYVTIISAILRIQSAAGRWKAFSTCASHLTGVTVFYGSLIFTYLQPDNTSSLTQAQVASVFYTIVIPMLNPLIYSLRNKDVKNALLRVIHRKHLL
In short: as §1

[4] = target: T4, UniProt B2RVX8
T4 sequence (whole entry): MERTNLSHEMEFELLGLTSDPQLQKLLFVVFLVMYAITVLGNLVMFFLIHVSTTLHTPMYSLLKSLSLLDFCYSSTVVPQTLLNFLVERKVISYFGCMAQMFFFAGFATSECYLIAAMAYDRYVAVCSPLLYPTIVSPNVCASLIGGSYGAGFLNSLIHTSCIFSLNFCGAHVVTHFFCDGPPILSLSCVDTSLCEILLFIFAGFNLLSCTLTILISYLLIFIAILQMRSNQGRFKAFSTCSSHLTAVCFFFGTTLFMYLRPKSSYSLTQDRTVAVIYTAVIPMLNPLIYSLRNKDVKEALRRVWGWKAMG
In short: as §1

[5] = target: T5, UniProt E9PVX1
T5 sequence (whole entry): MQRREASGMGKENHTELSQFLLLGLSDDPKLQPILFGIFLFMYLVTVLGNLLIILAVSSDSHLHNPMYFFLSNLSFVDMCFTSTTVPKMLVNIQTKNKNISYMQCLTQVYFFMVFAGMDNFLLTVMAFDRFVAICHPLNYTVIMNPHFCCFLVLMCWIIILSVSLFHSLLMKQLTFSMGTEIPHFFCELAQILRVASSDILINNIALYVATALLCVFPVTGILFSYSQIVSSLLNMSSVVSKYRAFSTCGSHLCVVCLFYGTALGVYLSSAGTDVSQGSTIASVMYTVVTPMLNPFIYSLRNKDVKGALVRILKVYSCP
In short: as §1

[6] = target: T6, UniProt E9PZ66
T6 sequence (whole entry): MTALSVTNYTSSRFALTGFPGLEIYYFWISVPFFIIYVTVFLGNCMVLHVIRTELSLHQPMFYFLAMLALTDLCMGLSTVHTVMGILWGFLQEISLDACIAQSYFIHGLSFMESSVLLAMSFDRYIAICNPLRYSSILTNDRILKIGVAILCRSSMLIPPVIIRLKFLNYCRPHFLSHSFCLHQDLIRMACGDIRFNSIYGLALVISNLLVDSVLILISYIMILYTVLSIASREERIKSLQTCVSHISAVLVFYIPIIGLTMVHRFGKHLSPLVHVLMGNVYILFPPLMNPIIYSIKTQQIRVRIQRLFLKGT
In short: as §1

[7] = target: T7, UniProt E9Q4X7
T7 sequence (whole entry): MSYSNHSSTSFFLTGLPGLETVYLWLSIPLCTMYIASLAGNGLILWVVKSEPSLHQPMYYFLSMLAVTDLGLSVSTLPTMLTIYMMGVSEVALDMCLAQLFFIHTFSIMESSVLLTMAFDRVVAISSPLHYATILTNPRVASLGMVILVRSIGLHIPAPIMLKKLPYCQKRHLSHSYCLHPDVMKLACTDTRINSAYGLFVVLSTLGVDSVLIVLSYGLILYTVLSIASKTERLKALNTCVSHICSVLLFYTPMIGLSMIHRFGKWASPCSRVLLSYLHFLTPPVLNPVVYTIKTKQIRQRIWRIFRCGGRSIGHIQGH
In short: as §1

[8] = target: T8, UniProt E9Q546
T8 sequence (whole entry): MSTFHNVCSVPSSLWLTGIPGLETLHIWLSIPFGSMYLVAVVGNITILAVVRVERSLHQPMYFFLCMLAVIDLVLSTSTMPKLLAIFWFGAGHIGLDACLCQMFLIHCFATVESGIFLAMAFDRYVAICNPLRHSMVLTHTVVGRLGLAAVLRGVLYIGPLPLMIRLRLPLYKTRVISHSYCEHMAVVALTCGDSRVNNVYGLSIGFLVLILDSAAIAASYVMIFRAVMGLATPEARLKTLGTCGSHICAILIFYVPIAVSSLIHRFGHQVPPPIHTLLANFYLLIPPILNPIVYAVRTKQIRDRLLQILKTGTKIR
In short: as §1

[9] = target: T9, UniProt E9Q6Z7
T9 sequence (whole entry): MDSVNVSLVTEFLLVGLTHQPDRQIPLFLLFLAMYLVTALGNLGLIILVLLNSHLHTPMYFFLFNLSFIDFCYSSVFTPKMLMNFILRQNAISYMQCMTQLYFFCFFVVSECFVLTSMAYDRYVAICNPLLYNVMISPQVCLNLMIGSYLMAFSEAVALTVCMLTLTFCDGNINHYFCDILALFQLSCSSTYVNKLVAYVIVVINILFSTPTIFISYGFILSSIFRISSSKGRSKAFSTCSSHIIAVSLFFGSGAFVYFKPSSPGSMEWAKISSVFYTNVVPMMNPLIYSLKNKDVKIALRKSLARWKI
In short: as §1

[10] = target: T10, UniProt K7N609
T10 sequence (whole entry): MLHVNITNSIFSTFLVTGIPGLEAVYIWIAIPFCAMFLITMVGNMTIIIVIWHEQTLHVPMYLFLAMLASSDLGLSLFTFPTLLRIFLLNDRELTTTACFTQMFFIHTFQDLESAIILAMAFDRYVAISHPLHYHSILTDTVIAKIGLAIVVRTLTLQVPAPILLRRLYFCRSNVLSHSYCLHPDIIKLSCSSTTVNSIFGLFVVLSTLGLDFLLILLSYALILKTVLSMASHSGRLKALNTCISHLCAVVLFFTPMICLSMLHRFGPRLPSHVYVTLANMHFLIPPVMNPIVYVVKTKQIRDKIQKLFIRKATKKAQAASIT
In short: as §1

[11] = target: T11, UniProt E1BM68
T11 sequence (whole entry): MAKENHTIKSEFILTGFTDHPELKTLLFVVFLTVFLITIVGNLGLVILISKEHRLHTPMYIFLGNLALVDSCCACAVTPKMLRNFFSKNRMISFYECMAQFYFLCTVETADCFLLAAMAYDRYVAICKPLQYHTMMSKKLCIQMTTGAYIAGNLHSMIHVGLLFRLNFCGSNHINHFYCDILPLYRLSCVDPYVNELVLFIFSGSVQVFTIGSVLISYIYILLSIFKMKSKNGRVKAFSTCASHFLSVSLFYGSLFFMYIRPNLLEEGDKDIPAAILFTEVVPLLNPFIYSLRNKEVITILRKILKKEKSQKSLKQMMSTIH
In short: as §1

[12] = target: T12, UniProt E9QAT7
T12 sequence (whole entry): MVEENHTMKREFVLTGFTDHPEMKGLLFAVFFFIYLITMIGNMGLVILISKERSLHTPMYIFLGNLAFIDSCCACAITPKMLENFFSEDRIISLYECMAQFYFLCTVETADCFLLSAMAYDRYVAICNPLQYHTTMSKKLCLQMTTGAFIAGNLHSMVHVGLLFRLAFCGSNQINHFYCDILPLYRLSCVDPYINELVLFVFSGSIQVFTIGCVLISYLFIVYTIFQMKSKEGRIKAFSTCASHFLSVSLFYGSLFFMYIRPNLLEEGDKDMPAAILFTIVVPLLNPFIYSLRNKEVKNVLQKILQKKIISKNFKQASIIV
In short: as §1

[13] = target: T13, UniProt E9PX47
T13 sequence (whole entry): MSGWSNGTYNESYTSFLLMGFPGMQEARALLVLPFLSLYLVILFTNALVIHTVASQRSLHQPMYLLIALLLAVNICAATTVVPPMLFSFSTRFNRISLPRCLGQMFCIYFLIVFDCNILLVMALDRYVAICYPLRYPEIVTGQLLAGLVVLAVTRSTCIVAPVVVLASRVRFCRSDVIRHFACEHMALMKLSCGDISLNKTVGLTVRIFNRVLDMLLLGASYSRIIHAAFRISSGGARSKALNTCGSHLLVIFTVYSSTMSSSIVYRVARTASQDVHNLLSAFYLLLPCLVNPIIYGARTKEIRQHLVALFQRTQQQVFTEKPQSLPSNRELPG
In short: as §1

[14] = target: T14, UniProt E9PXN3
T14 sequence (whole entry): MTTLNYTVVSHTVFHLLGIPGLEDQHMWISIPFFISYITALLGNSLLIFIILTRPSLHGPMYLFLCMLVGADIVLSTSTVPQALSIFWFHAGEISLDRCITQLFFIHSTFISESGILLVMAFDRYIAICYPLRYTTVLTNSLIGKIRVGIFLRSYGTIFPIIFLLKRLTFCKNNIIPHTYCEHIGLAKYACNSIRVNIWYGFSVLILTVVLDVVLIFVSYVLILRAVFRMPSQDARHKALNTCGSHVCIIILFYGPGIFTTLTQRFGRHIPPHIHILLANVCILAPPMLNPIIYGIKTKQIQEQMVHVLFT
In short: as §1

Row | SMILES | odorant receptor agonist call [1] | odorant receptor agonist call [2] | odorant receptor agonist call [3] | odorant receptor agonist call [4] | odorant receptor agonist call [5] | odorant receptor agonist call [6] | odorant receptor agonist call [7] | odorant receptor agonist call [8] | odorant receptor agonist call [9] | odorant receptor agonist call [10] | odorant receptor agonist call [11] | odorant receptor agonist call [12] | odorant receptor agonist call [13] | odorant receptor agonist call [14]
1 | COc1cc(C(=O)O)ccc1O | inactive | inactive | inactive | inactive | inactive | inactive | active | inactive | inactive | active |  |  |  | 
2 | COc1cnccn1 | inactive | inactive |  |  | inactive | inactive | inactive | inactive | inactive |  | active | inactive |  | 
3 | CC1(C)CC(=O)CC(=O)C1 | inactive | inactive |  |  | inactive | inactive | inactive | inactive | inactive |  |  |  |  | 
4 | CCC(=O)O | inactive | inactive | inactive | inactive | inactive | inactive | inactive | inactive | inactive | inactive |  |  |  | 
5 | CCN(CC)CC | inactive | inactive |  |  | inactive | inactive | inactive | inactive | inactive |  |  |  |  | 
6 | CCCCC=O | inactive | inactive |  |  | inactive | inactive | inactive | inactive | inactive |  |  |  | inactive | inactive
7 | CCSCC | inactive | inactive |  |  | inactive | inactive | inactive | inactive | inactive |  |  |  |  | 
8 | CCC=CCCCCC=O | inactive | inactive |  |  | inactive | inactive | inactive | inactive | inactive |  |  |  |  | 
9 | C=CC(=C)CCC=C(C)CCC=C(C)C | inactive | inactive |  |  | inactive | inactive | inactive | inactive | inactive |  |  |  |  | 
10 | Cc1ccccc1OC(=O)C(C)C | inactive | inactive |  |  | inactive | inactive | inactive | inactive | inactive |  |  |  |  | 
11 | CC(C)=CCCC(C)=CCOC(=O)C(C)C | inactive | inactive |  |  | inactive | inactive | inactive | inactive | inactive |  |  |  |  | 
12 | CSSSC | inactive | inactive |  |  | inactive | inactive | inactive | inactive | inactive |  |  |  |  | 
13 | CCCCCC=CCCC=O | inactive | inactive |  |  | inactive | inactive | active | inactive | inactive |  |  |  |  | 
14 | C=C1C2CCC(C2)C1(C)C (stereo not drawn) | inactive | inactive |  |  | inactive | inactive | inactive | inactive | inactive |  |  |  |  | 
